Assay outcomes deposited in PubChem BioAssay by several laboratories.
This is a sample that favours compounds with a hit; in the whole collection about 2.9% have one here.
SENP6 block = blocks the human protease SENP6. inhibition, % at 10 µM. hit rate 1.8% among 330,000. Recombinant SENP6 catalytic domain, aminoluciferin luminescence. AID 2599;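 active means inhibition above about 50% at the single tested dose, limit read from the data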
Target sequence (Q9GZR1 628-1112 limits assumed): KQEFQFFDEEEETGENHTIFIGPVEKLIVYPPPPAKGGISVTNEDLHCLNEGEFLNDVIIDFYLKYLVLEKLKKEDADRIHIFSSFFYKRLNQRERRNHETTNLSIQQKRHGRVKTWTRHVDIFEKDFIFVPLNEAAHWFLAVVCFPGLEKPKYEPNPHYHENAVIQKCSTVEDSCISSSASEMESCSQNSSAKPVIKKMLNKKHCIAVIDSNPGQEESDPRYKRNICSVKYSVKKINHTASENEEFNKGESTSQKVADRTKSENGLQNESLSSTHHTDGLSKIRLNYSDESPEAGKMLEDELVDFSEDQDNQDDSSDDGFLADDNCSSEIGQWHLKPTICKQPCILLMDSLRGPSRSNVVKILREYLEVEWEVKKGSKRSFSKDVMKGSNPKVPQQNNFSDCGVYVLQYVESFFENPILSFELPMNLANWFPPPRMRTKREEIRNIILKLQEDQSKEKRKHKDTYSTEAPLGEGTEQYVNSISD
HSP90 refold inh = blocks HSP90-mediated luciferase refolding in reticulocyte lysate. Rabbit reticulocyte lysate, luciferase refolding luminescence, 3 h. inhibition, % at 5.6 µM. hit rate 0.91% among 290,000;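 active means inhibition above the screen-wide mean plus 3 SD, computed separately per campaign, cut at about 16% in these data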;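 further: inhibitors lower the luminescence because luciferase stays unfolded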
SENP8 block-1 = SENP8 protease inhibition; hit rate 1.2% among 330,000; purified SENP8, Z-RLRGG-aminoluciferin cleavage, luminescence; Q96LD8; inhibition, % at 10 µM; in the data active means inhibition above about 50%
SENP8 block-2 = SENP8 (human) protease inhibition | recombinant SENP8, Nedd8 substrate fluorescence | inhibition, % at 20 µM | hit rate 0.64% among 360,000; in the data active means inhibition mostly above about 40%, no sharp cut-off; inactive means mostly below about 27%
SENP1 FRET inh = SENP1 (human) catalytic domain inhibition. inhibition, % at 10 µM. AID 624204. recombinant SENP1 catalytic domain, CyPet-SUMO1-YPet FRET cleavage. hit rate 0.21% among 360,000;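 active means inhibition at least 30% at 10 µM, raw YFP signal under a set limit, fluorescence ratio 0.5 to 1.5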
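Compound: 10 µM single point, 0.5% DMSO; Test system: hSENP1 catalytic domain, recombinant; Timing: 50 min reaction at room temperature; Technique: FRET, CFP and YFP emission; Control set: no-enzyme wells low, DMSO-plus-enzyme wells high control.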
SENP7 inh = inhibitors of human SENP7 protease. Q9BQF6. recombinant SENP7, Z-RLRGG-aminoluciferin luminescence, 40 min. inhibition, % at 5 µM. hit rate 1.5% among 330,000;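 active means inhibition above about 50% at the single test dose, limit read from the data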
SENP8 conf = confirmation of human SENP8 protease inhibitors. inhibition, % at 12.5 µM. shares compounds with SENP7 inh. Recombinant SENP8, Z-RLRGG-aminoluciferin luminescence, 60 min. hit rate 40% among 6,200;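 active means mean inhibition across replicates above about 50%, limit read from the data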
SENP6 confirm = confirmation of human SENP6 protease inhibitors | inhibition, % at 12.5 µM | shares compounds with SENP7 inh | hit rate 58% among 6,200 | recombinant SENP6, Z-RLRGG-aminoluciferin luminescence
SENP7 confirm = human SENP7 inhibition, confirmed; inhibition, % at 12.5 µM; recombinant SENP7, Z-RLRGG-aminoluciferin luminescence, 40 min; hit rate 69% among 6,200; AID 488917; shares compounds with SENP7 inh
Casp3 SENP sel = inhibits human caspase-3 in SENP selectivity test; shares compounds with SENP7 inh; purified caspase-3, Z-DEVD-aminoluciferin luminescence, 60 min; inhibition, % at 12.5 µM; hit rate 60% among 6,200;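 active means mean inhibition above about 50%, limit read from the data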
Luc interf = counter-screen for SENP inhibitors: luminescence interference. shares compounds with SENP7 inh. Pre-incubated SENP8/Z-RLRGG-aminoluciferin, luciferase luminescence interference. inhibition, % at 12.5 µM. hit rate 39% among 6,200;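 active means mean inhibition above about 50% when retested at one dose, limit read from the data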
A number is an active result; . = inactive; / = not tested or not shown.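 How the source made its calls, unless noted: active means mean inhibition above about 50% in the one-dose retest (limit read from the data); inactive means the rest.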

SMILES	SENP6 block	HSP90 refold inh	SENP8 block-1	SENP8 block-2	SENP1 FRET inh	SENP7 inh	SENP8 conf	SENP6 confirm	SENP7 confirm	Casp3 SENP sel	Luc interf
Cc1ccc(-c2csc(N3C(=N)SCC3=O)n2)cc1	.	.	51	/	/	71	.	.	.	.	.
c1ccc(Nc2ncnc3c2oc2ccccc23)cc1	51.5	.	.	.	.	.	.	.	55.6	.	.
CC(=O)Oc1ccc(C(=O)Nc2ccc3c(c2)OCCO3)cc1	.	.	.	.	.	.	/	/	/	/	/
O=C(Nc1ccccn1)c1ccc2ccccc2c1O	63	.	.	.	.	.	.	.	76	63	59
COn1c(-c2ccccc2)nc2ccc(Cl)cc21	54	.	.	.	.	.	.	.	72	.	.
CCCCOc1ccc(-c2nnc(-c3ccncc3)o2)cc1	.	.	.	.	.	.	/	/	/	/	/
O=C1N=C(N2CCCCC2)S/C1=C\c1ccncc1	.	.	.	.	.	.	/	/	/	/	/
Nc1c2c(nc3sc4c(c13)CCCCC4)CCCCC2	73	.	57	.	.	74	.	.	.	.	.
C=CCN1C=C2C(=O)C(C)(OC(=O)c3cnc4ccccc4n3)C(=O)C=C2C=C1/C=C/COC (stereo not given)	.	/	.	.	.	.	/	/	/	/	/
Clc1ccccc1/C=C/c1nc(-c2cccnc2)no1	88	.	69	.	.	77	56	68	89	56	.
N/C(=N\OC(=O)c1ccc(F)cc1)c1ccc(Br)cc1	.	.	.	.	.	.	/	/	/	/	/
CC1CCc2c(sc(NC(=O)c3cccs3)c2C(=O)O)C1 (stereo not given)	88	.	76	.	.	.	86	86	92	66	86
Cc1occc1C(=O)Nc1ccc2c(c1)CCC2	91	.	86	.	.	93	92	92	99	94	92
O=C(Nc1sc2c(c1C(=O)O)CCCCC2)c1cccs1	96	.	95	.	.	71	98	98	102	94	96
CCCc1cc(C(=O)Nc2cccc([N+](=O)[O-])c2)cs1	87	.	59	.	.	72	.	73	92	.	56
NS(=O)(=O)c1ccc(NC(=O)c2ccc3c(c2)OCO3)cc1	.	.	.	.	.	.	/	/	/	/	/
Clc1ccc(-c2nc3ncccn3c2Nc2ccc3c(c2)OCO3)cc1	.	.	.	.	.	.	/	/	/	/	/
COc1ccc(OC)c(NC(=O)CSc2nnc(C3CCCCC3)n2-c2ccccc2)c1	.	.	.	.	.	.	/	/	/	/	/
Cc1ccc(C(=O)Nc2ccc([N+](=O)[O-])cn2)o1	53	.	.	.	.	.	.	.	72	77	.
Clc1cccc(NCc2cn3cccnc3n2)c1	.	.	.	.	.	.	/	/	/	/	/
C/C(=N\NC(=O)c1ccco1)c1ccc(-c2ccccc2)cc1	67	.	55	.	.	85	.	.	.	.	.
Cc1ccc(NC(=O)c2ccc([N+](=O)[O-])o2)cc1C	76	.	61	.	.	87	81	80	94	79	80
c1ccc2c(c1)Nc1cc3ccccc3cc1S2	.	.	.	.	.	.	/	/	/	/	/
